High-throughput results as filed in PubChem.
In the library only some 3.5% were active in any assay of this set; here they are far more common.
MrgX1 PAM: allosterically activates human MrgX1 receptor signaling | Q96LB2 | MrgX1-HEK293, Fluo-4 calcium flux, FDSS; stronger effect = higher value | B-score at 10 µM | 310,000 compounds, 0.63% hits | AID 588675;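 active = plate-corrected calcium response at least 3 library SD above typical, normal starting fluorescence, not activating the receptor alone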;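 also: compound read alongside a low EC10 to EC30 dose of BAM8-22 agonist; peak minus trough fluorescence over baseline measured at the second addition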
Target sequence (Q96LB2 whole entry, looked up): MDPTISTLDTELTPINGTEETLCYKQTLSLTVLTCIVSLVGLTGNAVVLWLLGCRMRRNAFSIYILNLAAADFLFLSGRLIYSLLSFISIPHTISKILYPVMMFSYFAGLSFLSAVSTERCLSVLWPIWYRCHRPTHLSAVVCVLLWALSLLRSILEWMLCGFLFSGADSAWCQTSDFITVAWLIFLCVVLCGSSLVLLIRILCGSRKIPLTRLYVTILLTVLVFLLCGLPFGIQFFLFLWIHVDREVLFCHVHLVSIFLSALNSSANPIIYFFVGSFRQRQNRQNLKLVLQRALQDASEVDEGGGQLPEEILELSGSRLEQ
MrgX1 antagonist: antagonists of human MrgX1 receptor; MRGX1-HEK293 calcium flux, Fluo-4, BAM8-22 antagonism; stronger effect = lower value; 310,000 compounds, 1.3% hits; Q96LB2; AID 588676; B-score at 10 µM;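 active = calcium-response B-score plate-corrected more than 3 library SD below zero, starting fluorescence within 5 deviations, no agonist response on first addition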;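 also: peak minus trough fluorescence over baseline after final BAM8-22 challenge near maximal dose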
RGS4 block: inhibitors of human RGS4. AID 463165. HEK293 M3R/RGS4 inducible, Fluo-4 calcium flux; stronger effect = higher value; triggered by carbachol at its EC20. B-score at 10 µM. 310,000 compounds, 0.45% hits. P49798;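 active = B-score, a plate-corrected calcium signal, over three deviations above library mean, with baseline fluorescence within five deviations of library mean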;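 also: RGS4 expression induced by doxycycline in cells with stable M3 receptor; B-score is computed from the integrated fluorescence ratio over baseline after carbachol; higher B-score means a larger calcium signal and so more RGS4 inhibition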
Target sequence (P49798 whole entry, looked up): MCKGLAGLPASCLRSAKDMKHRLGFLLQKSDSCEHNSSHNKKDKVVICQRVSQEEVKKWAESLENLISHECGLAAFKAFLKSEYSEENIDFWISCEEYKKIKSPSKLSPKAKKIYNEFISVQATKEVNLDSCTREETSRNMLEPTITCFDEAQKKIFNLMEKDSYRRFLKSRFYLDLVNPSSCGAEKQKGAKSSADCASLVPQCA
RGS4 act: RGS4 potentiation or activation. HEK293 M3R/inducible RGS4, carbachol calcium flux Fluo4; stronger effect = lower value. B-score at 10 µM. 310,000 compounds, 0.92% hits. AID 463111;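 active = B-score of the integrated calcium signal more than 4 SD below the library mean, with starting fluorescence not abnormally high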;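 also: negative B-score means reduced calcium response which marks RGS4 activation or potentiation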
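test system = HEK293 cells with stable M3R and inducible RGS4 | schedule = recording 10 s baseline at 1 Hz, 100 s post-agonist | technique = Fluo4-AM (2 µM) calcium-flux fluorescence, kinetic read | measure = Agonist-evoked peak-minus-minimum fluorescence over baseline, integrated ratio, B score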
MrgX1 ag: activates human MrgX1 receptor signaling | 310,000 compounds, 0.44% hits | MrgX1-HEK293 cells, Fluo-4 calcium fluorescence, agonist mode; stronger effect = higher value | B-score at 10 µM | AID 588627 | Q96LB2;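 active = calcium response B-score plate-corrected fluorescence ratio at least 3 library SD, with starting fluorescence B-score inside 5 SD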
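Material: MrgX1-expressing HEK293 cells / Dosing: compound as first of three additions / Incubation: overnight seeding, then 1 h dark dye loading / Signal: Fluo-4 NW calcium fluorescence / Evaluation: B-scored fluorescence response ratio / Benchmarks: positive and negative control wells on each plate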
RGS4 block valid: RGS4 inhibitor validation; shares compounds with RGS4 block; HEK293 M3R/RGS4, carbachol calcium Fluo-4 fluorescence; carbachol added at its EC20; 0 = buffer wells, 100 = carbachol control; calcium response, % at 10 µM; 1,700 compounds, 65% hits; AID 492999;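 active = duplicate-averaged calcium response above the buffer-only control mean plus 5 SD of those controls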;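 also: integrated fluorescence ratio F max minus min over baseline F0; higher response in RGS4-induced cells means RGS4 inhibition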
M3R Ca ctr: counter-screen for RGS4 inhibitors: effect in non-induced cells | 1,900 compounds, 20% hits | activity (percent), % at 10 µM | shares compounds with RGS4 block | HEK293 M3R non-induced, carbachol calcium Fluo-4; submaximal (EC20) carbachol stimulus; buffer wells 0%, carbachol control wells 100%; call rule not given here;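 also: RGS4 induction absent so cells express M3R without RGS4; higher means more calcium signal and flags a non-specific hit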
M3R basal Ca ctr: second counter-screen for RGS4 inhibitors: non-induced cells without carbachol | shares compounds with RGS4 block | HEK293 M3R/RGS4 non-induced, Fluo-4 calcium, no carbachol; normalised: buffer wells 0%, carbachol wells 100% | calcium response (agonist-mode artifact), % at 10 µM | 1,900 compounds, 22% hits | AID 493001;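 active = duplicate-averaged calcium rise in uninduced cells above buffer wells' mean plus 5 SD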
* marks the source's active call; other numbers are inactive results; i = inactive; · = no result given.

SMILES | MrgX1 PAM | MrgX1 antagonist | RGS4 block | RGS4 act | MrgX1 ag | RGS4 block valid | M3R Ca ctr | M3R basal Ca ctr
CCc1ccc2c(Cl)c(C(=O)N/N=C/c3c[nH]c4ccccc34)sc2c1 | i | i | 4.78* | i | i | 17.5%* | 39.5%* | 8.5%*
CCS(=O)(=O)c1cc([N+](=O)[O-])c(Sc2ccccc2NC(C)=O)s1 | i | i | i | i | i | · | · | ·
COc1ccc(C2c3[nH]c4ccccc4c3C[C@H]3C(=O)N(c4ccccc4C(=O)N4CCC[C@H]4C(=O)O)C(=O)N23)cc1 (stereo partly specified) | i | i | i | i | i | · | · | ·
COc1ccc(S(=O)(=O)N2CCN(C(=O)NCc3ccc(C)cc3)CC2)cc1 | i | i | i | i | i | · | · | ·
Cn1ncc2c(N3CCN(c4ccc(Cl)c(Cl)c4)CC3)ncnc21 | i | i | 5.7* | i | i | 9.5%* | i | i
Nc1nc2c(s1)COc1ccccc1-2 | i | i | i | i | i | · | · | ·
CS(=O)(=O)n1nc(-c2ccc(Cl)cc2)nc1N | i | i | i | i | i | · | · | ·
COC(=O)c1ccc(COc2ccccc2/C=C(\C#N)C(=O)Nc2ccc(C)cc2C)cc1 | i | i | i | i | i | i | i | i
COc1ccc(NC(=O)COc2ccccc2)cc1NC(=O)c1ccco1 | i | i | i | i | i | · | · | ·
COCc1nnc(NC(=O)CCc2ccc(OC)cc2)s1 | i | i | 5.04* | i | i | 30.5%* | i | i
CCOc1cccc(-c2c(C(=O)N/N=C/c3ccc(Br)cc3)nnn2-c2nonc2N)c1 | i | i | 19.1* | i | i | 37.5%* | 57.0%* | i
O=c1[nH]cc(S(=O)(=O)Nc2ccc3c(c2)OCO3)c(=O)[nH]1 | i | i | i | i | i | · | · | ·
O=C(C1CCC(C(=O)N2CCc3ccccc32)CC1)N1CCc2ccccc21 (stereo unspecified) | i | i | i | i | i | · | · | ·
C=CCc1c(O)c(CC)cc2c(C)cc(=O)oc12 | i | i | i | i | i | · | · | ·
O=C(CC1OC(=O)c2ccccc21)Nc1cc(S(=O)(=O)N2CCOCC2)ccc1OCC(F)(F)F (stereo unspecified) | i | i | i | i | i | · | · | ·
COCc1cc(N2CCOCC2)nc(-c2ccccc2)n1 | i | i | i | i | i | · | · | ·
Nc1cc(-c2ccccc2)nn1Cc1ccccc1 | i | i | i | i | i | · | · | ·
O=C1CN(C(=S)NC(=O)c2ccc(-c3ccccc3)cc2)CCN1 | i | i | i | i | i | · | · | ·
Cn1ncc2c(N3CCN(c4ccccc4F)CC3)ncnc21 | i | i | i | i | i | · | · | ·
CC(=O)Oc1ccc2ccccc2c1C(NC(=O)Cc1ccccc1)c1ccccc1 (stereo unspecified) | i | i | 5.47* | i | i | 14.5%* | 29.5%* | i
Cc1noc(NS(=O)(=O)c2ccc(NC(=O)c3nn(-c4ccccc4)ccc3=O)cc2)c1C | i | i | i | i | i | i | i | i
N#CCSc1nc(N)c(C#N)c(C2CCCCC2)c1C#N | i | i | 5.06* | i | i | 16.0%* | 49.5%* | i
N#C/C(=C\c1ccc([N+](=O)[O-])o1)C(=O)Nc1ccc(F)cc1 | i | i | 7.04* | i | i | 19.5%* | i | i
COC(=O)C(C)NC(=O)CNS(=O)(=O)c1ccc(F)cc1 (stereo unspecified) | i | i | i | i | i | · | · | ·
CCOC(=O)[C@@H]1[C@H]2COc3ccccc3[C@@H]2N2C(=O)N(c3ccccc3)C(=O)[C@]12C | i | i | i | i | i | i | i | i
SMILES | MrgX1 PAM | MrgX1 antagonist | RGS4 block | RGS4 act | MrgX1 ag | RGS4 block valid | M3R Ca ctr | M3R basal Ca ctr
Cc1cc(C)cc(N(CC(=O)Nc2ccc(C(F)(F)F)cc2)S(=O)(=O)c2c(C)[nH]c(=O)[nH]c2=O)c1 | i | i | 6.49* | i | i | i | i | i
Cn1c(SCc2ccc([N+](=O)[O-])cc2)nnc1-c1ccncc1 | i | i | i | i | i | · | · | ·
CC(=O)Nc1ccc(Nc2cc(C)nc3c(-c4ccc(Cl)cc4)c(C)nn23)cc1 | i | i | i | i | i | · | i | i
Cc1[nH]n(-c2ccccc2)c(=O)c1C=Nc1cnc2ccccc2c1 | i | i | i | i | i | · | · | ·
COc1ccc2c(Cl)c(C(=O)N/N=C/c3ccc4c(c3)OCO4)sc2c1 | i | i | i | i | i | · | · | ·
COc1ccc(OC)c(S(=O)(=O)N2CCCC(C(=O)N3CCOCC3)C2)c1 (stereo unspecified) | i | i | 4.78* | i | i | i | i | i
Cc1ccc(C(=O)/C=C/C(=O)c2ccc(C)cc2)cc1 | i | i | i | i | i | · | i | i
CCN(CC)S(=O)(=O)c1cccc(NC(=O)C2SC(=Nc3ccc(C)cc3C)C(C(=O)NC(C)COC)=C2N)c1 (stereo unspecified) | i | i | i | i | i | · | · | ·
Clc1ccc(-n2nnnc2-c2ccccc2)cc1 | i | i | · | · | i | · | · | ·
S=C1NC[C@H](Cc2ccccc2)N1CCCCC1CCCCC1 | i | i | i | i | i | i | i | i
CC(=O)n1cc(C(C[N+](=O)[O-])SCCN)c2ccccc21 (stereo unspecified) | i | i | 4.72* | i | 57.7* | 55.0%* | i | 34.5%*
O=C(NCc1ccc2c(c1)OCO2)c1ccc(S(=O)(=O)N2CCCCC2)cc1 | i | i | i | i | i | · | · | ·
COc1ccccc1/C=C/C=N/n1c(-c2cc(-c3ccccc3)n[nH]2)n[nH]c1=S | i | i | 7.71* | i | i | 45.0%* | 36.0%* | i
O=[N+]([O-])c1ccccc1S(=O)(=O)Nc1ccc2c(c1)OCCO2 | i | i | i | i | i | · | · | ·
O=C(N/N=C/c1cc(Cl)cc([N+](=O)[O-])c1O)NC12CC3CC(CC(C3)C1)C2 | i | i | 9.14* | i | i | 11.5%* | i | i
CCOc1cc(/C=C2\CCn3c2nc2cc(Cl)ccc2c3=O)ccc1O | i | i | i | i | i | · | · | ·
Cc1ccc(/C=C/C(=O)NCCc2c[nH]c3ccccc23)o1 | i | i | i | i | i | · | · | ·
